# Laboratory results as given in ChEMBL document CHEMBL3044834, “Novel protoporphyrinogen oxidase inhibitors: 3H-pyrazolo[3,4-d][1,2,3]triazin-4-one derivatives” (J Agric Food Chem, 2008).
# System: Amaranthus retroflexus
# Assay: Herbicidal activity against Amaranthus retroflexus assessed as inhibition of fresh weed plant weight at 187.5 g/ha using pre-emergence treatment protocol
# Format: functional
row,Compound,inhibition at 187.5 g/ha [%]
1,CCCN1C(=O)COc2cc(F)c(-n3nnc4c(cnn4C)c3=O)cc21,89.5

# System: Echinochloa crus-galli
# Assay: Herbicidal activity against Echinochloa crus-galli (barnyard grass) assessed as inhibition of fresh weed plant weight at 187.5 g/ha using pre-emergence treatment protocol
# Format: functional
# In short: (§1)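 Test compounds made up as emulsions by dissolving in 100 µL N,N-dimethylformamide, then adding a little Tween 20 and water. For post-emergence, weed seedlings at one leaf and one stem were sprayed at the same rates as the pre-emergence test. Fresh weight was recorded 15 days after treatment and expressed as percent inhibition versus controls. All treatments were run in triplicate.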
row,Compound,inhibition at 187.5 g/ha [%]
1,CCCN1C(=O)COc2cc(F)c(-n3nnc4c(cnn4C)c3=O)cc21,28.4

# System: Brassica rapa subsp. oleifera
# Assay: Herbicidal activity against Brassica rapa subsp. oleifera assessed as inhibition of fresh weed plant weight at 375 g/ha using pre-emergence treatment protocol
# Format: functional
row,Compound,inhibition at 375 g/ha [%]
1,CCCN1C(=O)COc2cc(F)c(-n3nnc4c(cnn4C)c3=O)cc21,57.1

# System: Amaranthus retroflexus
# Assay: Herbicidal activity against Amaranthus retroflexus assessed as inhibition of fresh weed plant weight at 1500 g/ha using pre-emergence treatment protocol
# Format: functional
row,Compound,inhibition at 1500 g/ha [%]
1,CCCN1C(=O)COc2cc(F)c(-n3nnc4c(cnn4C)c3=O)cc21,100

# System: Digitaria sanguinalis
# Assay: Herbicidal activity against Digitaria sanguinalis (hairy crabgrass) assessed as inhibition of fresh weed plant weight at 1500 g/ha using post-emergence treatment protocol
# Format: functional
# In short: as §1
row,Compound,inhibition at 1500 g/ha [%]
1,CCCN1C(=O)COc2cc(F)c(-n3nnc4c(cnn4C)c3=O)cc21,47.5

# System: Digitaria sanguinalis
# Assay: Herbicidal activity against Digitaria sanguinalis (hairy crabgrass) assessed as inhibition of fresh weed plant weight at 375 g/ha using pre-emergence treatment protocol
# Format: functional
row,Compound,inhibition at 375 g/ha [%]
1,CCCN1C(=O)COc2cc(F)c(-n3nnc4c(cnn4C)c3=O)cc21,65.4

# System: Brassica rapa subsp. oleifera
# Assay: Herbicidal activity against Brassica rapa subsp. oleifera assessed as inhibition of fresh weed plant weight at 93.75 g/ha using pre-emergence treatment protocol
# Format: functional
row,Compound,inhibition at 93.75 g/ha [%]
1,CCCN1C(=O)COc2cc(F)c(-n3nnc4c(cnn4C)c3=O)cc21,32.2

# System: Brassica rapa subsp. oleifera
# Assay: Herbicidal activity against Brassica rapa subsp. oleifera assessed as inhibition of fresh weed plant weight at 187.5 g/ha using pre-emergence treatment protocol
# Format: functional
row,Compound,inhibition at 187.5 g/ha [%]
1,CCCN1C(=O)COc2cc(F)c(-n3nnc4c(cnn4C)c3=O)cc21,38.5

# System: Echinochloa crus-galli
# Assay: Herbicidal activity against Echinochloa crus-galli (barnyard grass) assessed as inhibition of fresh weed plant weight at 93.75 g/ha using pre-emergence treatment protocol
# Format: functional
row,Compound,inhibition at 93.75 g/ha [%]
1,CCCN1C(=O)COc2cc(F)c(-n3nnc4c(cnn4C)c3=O)cc21,0

# System: Brassica rapa subsp. oleifera
# Assay: Herbicidal activity against Brassica rapa subsp. oleifera assessed as inhibition of fresh weed plant weight at 1500 g/ha using pre-emergence treatment protocol
# Format: functional
row,Compound,inhibition at 1500 g/ha [%]
1,CCCN1C(=O)COc2cc(F)c(-n3nnc4c(cnn4C)c3=O)cc21,100

# System: Digitaria sanguinalis
# Assay: Herbicidal activity against Digitaria sanguinalis (hairy crabgrass) assessed as inhibition of fresh weed plant weight at 93.75 g/ha using pre-emergence treatment protocol
# Format: functional
row,Compound,inhibition at 93.75 g/ha [%]
1,CCCN1C(=O)COc2cc(F)c(-n3nnc4c(cnn4C)c3=O)cc21,3.9

# System: Echinochloa crus-galli
# Assay: Herbicidal activity against Echinochloa crus-galli (barnyard grass) assessed as inhibition of fresh weed plant weight at 750 g/ha using pre-emergence treatment protocol
# Format: functional
row,Compound,inhibition at 750 g/ha [%]
1,CCCN1C(=O)COc2cc(F)c(-n3nnc4c(cnn4C)c3=O)cc21,91.2

# System: Echinochloa crus-galli
# Assay: Herbicidal activity against Echinochloa crus-galli (barnyard grass) assessed as inhibition of fresh weed plant weight at 375 g/ha using pre-emergence treatment protocol
# Format: functional
# In short: as §1
row,Compound,inhibition at 375 g/ha [%]
1,CCCN1C(=O)COc2cc(F)c(-n3nnc4c(cnn4C)c3=O)cc21,69.6

# System: Amaranthus retroflexus
# Assay: Herbicidal activity against Amaranthus retroflexus assessed as inhibition of fresh weed plant weight at 1500 g/ha using post-emergence treatment protocol
# Format: functional
# In short: as §1
row,Compound,inhibition at 1500 g/ha [%]
1,CCCN1C(=O)COc2cc(F)c(-n3nnc4c(cnn4C)c3=O)cc21,54.1

# System: Amaranthus retroflexus
# Assay: Herbicidal activity against Amaranthus retroflexus assessed as inhibition of fresh weed plant weight at 93.75 g/ha using pre-emergence treatment protocol
# Format: functional
row,Compound,inhibition at 93.75 g/ha [%]
1,CCCN1C(=O)COc2cc(F)c(-n3nnc4c(cnn4C)c3=O)cc21,83.8

# System: Digitaria sanguinalis
# Assay: Herbicidal activity against Digitaria sanguinalis (hairy crabgrass) assessed as inhibition of fresh weed plant weight at 1500 g/ha using pre-emergence treatment protocol
# Format: functional
row,Compound,inhibition at 1500 g/ha [%]
1,CCCN1C(=O)COc2cc(F)c(-n3nnc4c(cnn4C)c3=O)cc21,94.1

# System: Amaranthus retroflexus
# Assay: Herbicidal activity against Amaranthus retroflexus assessed as inhibition of fresh weed plant weight at 375 g/ha using pre-emergence treatment protocol
# Format: functional
row,Compound,inhibition at 375 g/ha [%]
1,CCCN1C(=O)COc2cc(F)c(-n3nnc4c(cnn4C)c3=O)cc21,93.2

# System: Brassica rapa subsp. oleifera
# Assay: Herbicidal activity against Brassica rapa subsp. oleifera assessed as inhibition of fresh weed plant weight at 1500 g/ha using post-emergence treatment protocol
# Format: functional
# In short: as §1
row,Compound,inhibition at 1500 g/ha [%]
1,CCCN1C(=O)COc2cc(F)c(-n3nnc4c(cnn4C)c3=O)cc21,20.5

# System: Brassica rapa subsp. oleifera
# Assay: Herbicidal activity against Brassica rapa subsp. oleifera assessed as inhibition of fresh weed plant weight at 750 g/ha using pre-emergence treatment protocol
# Format: functional
row,Compound,inhibition at 750 g/ha [%]
1,CCCN1C(=O)COc2cc(F)c(-n3nnc4c(cnn4C)c3=O)cc21,79.9

# System: Echinochloa crus-galli
# Assay: Herbicidal activity against Echinochloa crus-galli (barnyard grass) assessed as inhibition of fresh weed plant weight at 1500 g/ha using post-emergence treatment protocol
# Format: functional
# In short: as §1
row,Compound,inhibition at 1500 g/ha [%]
1,CCCN1C(=O)COc2cc(F)c(-n3nnc4c(cnn4C)c3=O)cc21,46.9

# System: Digitaria sanguinalis
# Assay: Herbicidal activity against Digitaria sanguinalis (hairy crabgrass) assessed as inhibition of fresh weed plant weight at 187.5 g/ha using pre-emergence treatment protocol
# Format: functional
row,Compound,inhibition at 187.5 g/ha [%]
1,CCCN1C(=O)COc2cc(F)c(-n3nnc4c(cnn4C)c3=O)cc21,14.2

# System: Amaranthus retroflexus
# Assay: Herbicidal activity against Amaranthus retroflexus assessed as inhibition of fresh weed plant weight at 750 g/ha using pre-emergence treatment protocol
# Format: functional
# In short: as §1
row,Compound,inhibition at 750 g/ha [%]
1,CCCN1C(=O)COc2cc(F)c(-n3nnc4c(cnn4C)c3=O)cc21,95.3

# System: Echinochloa crus-galli
# Assay: Herbicidal activity against Echinochloa crus-galli (barnyard grass) assessed as inhibition of fresh weed plant weight at 1500 g/ha using pre-emergence treatment protocol
# Format: functional
row,Compound,inhibition at 1500 g/ha [%]
1,CCCN1C(=O)COc2cc(F)c(-n3nnc4c(cnn4C)c3=O)cc21,94.8

# System: Digitaria sanguinalis
# Assay: Herbicidal activity against Digitaria sanguinalis (hairy crabgrass) assessed as inhibition of fresh weed plant weight at 750 g/ha using pre-emergence treatment protocol
# Format: functional
row,Compound,inhibition at 750 g/ha [%]
1,CCCN1C(=O)COc2cc(F)c(-n3nnc4c(cnn4C)c3=O)cc21,87.8
